{
  "source": "ChEMBL document CHEMBL1151419",
  "about": "“Antimicrobial effect of halocidin-derived peptide in a mouse model of Listeria infection” (Antimicrob Agents Chemother, 2007)",
  "key": {"[1]": {"system": "Mus musculus", "test": "Toxicity in BALB/c mouse assessed as lethality at 4 mg/kg, iv repeated 4 times at 1-day interval measured after 2 weeks", "format": "organism-based", "design": "dose 4 mg/kg, route intravenous", "settings": "in vivo, 336 h", "summary_of_the_method": "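Uninfected mice (n = 10) given 4 mg/kg i.v., repeated four times at 1-day intervals. Deaths monitored for 2 weeks.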"}, "[2]": {"system": "Listeria monocytogenes", "test": "Antimicrobial activity against Listeria monocytogenes ATCC 19111 infected in BALB/c mouse assessed as survival of mouse at 4 mg/kg, iv administered immediately after bacterial challenge measured after 6 days", "format": "functional", "settings": "ATCC 19111, 144 h", "summary_of_the_method": "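L. monocytogenes grown 18 h at 37°C in brain heart infusion broth and frozen at –80°C; viability checked by plating. Mice infected via tail vein with 2 x 10^5 bacteria each. A single 4 mg/kg i.v. dose in 100 µl PBS was given immediately or 2 h after infection; PBS vehicle controls. Ten mice per group; survivors counted daily for 15 days.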"}, "[3]": {"system": "Staphylococcus aureus", "test": "Antimicrobial activity against methicillin-resistant Staphylococcus aureus CCARM 3695 treated with sample containing 25 to 200 ug/ml drug incubated with PBS for 10 mins measured after 3 hrs by radial diffusion assay", "format": "functional, organism-based", "summary_of_the_method": "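Serum-free radial diffusion. Peptide in PBS alone (200 µg/ml control) held 10 min at 37°C; 5 µl placed in 3-mm wells. Underlay: pH 7.4 agarose, phosphate/citrate, 0.3 mg/ml TSB, mid-log MRSA 4 x 10^6 CFU/ml. After 3 h at 37°C, TSB-agarose overlay, incubated overnight. Clear-zone diameter read to 0.1 mm (1 mm = 10 units).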"}, "[4]": {"system": "Staphylococcus aureus", "test": "Antimicrobial activity against methicillin-resistant Staphylococcus aureus CCARM 3695 treated with supernatant containing 2 mg drug incubated for 10 mins with PBS containing 50 % normal human serum centrifuged for 3 hrs by radial diffusion assay", "format": "functional, organism-based", "summary_of_the_method": "(§1)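 2 mg peptide incubated 10 min at 37°C in 2 ml PBS, either serum-free or with 50% heat-treated normal human serum. Spun 3 h at 295,000 x g, 4°C. Then 5 µl of supernatant tested by radial diffusion against mid-log MRSA (4 x 10^6 CFU/ml underlay, 3 h at 37°C, overlay, overnight); clear zones measured.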"}, "[5]": {"system": "Listeria monocytogenes", "test": "Antimicrobial activity against Listeria monocytogenes ATCC 19111 infected in BALB/c mouse assessed as reduction in number of recovered CFU in spleen at 100 ug, iv measured after 3 days", "format": "functional, organism-based", "summary_of_the_method": "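Mice were infected i.v. with L. monocytogenes and immediately given 100 µg peptide in 100 µl PBS i.v.; PBS alone served as control. On days 1 and 3, liver and spleen were homogenized in PBS/0.1% BSA, serially diluted, and plated on TSA with 5% sheep blood. Colonies were counted after 18 h at 37°C. Three independent experiments; mean ± SD.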"}, "[6]": {"system": "Staphylococcus aureus", "test": "Antimicrobial activity against methicillin-resistant Staphylococcus aureus CCARM 3695 after 18 hrs by broth microdilution assay in presence of 150 mM NaCl", "format": "functional", "settings": "CCARM 3695, 18 h", "summary_of_the_method": "(§2)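 Same broth microdilution, but the medium was Mueller-Hinton broth supplemented with 150 mM NaCl. Inoculum 2 x 10^5 CFU/ml final. Peptide twofold series in 0.01% acetic acid (stocks 640 to 10 µg/ml). After 18 h at 37°C, MIC read as the lowest concentration with no visible growth.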"}, "[7]": {"system": "Staphylococcus aureus", "test": "Antimicrobial activity against methicillin-resistant Staphylococcus aureus CCARM 3695 treated with sample containing 25 to 200 ug/ml drug incubated with PBS containing 50% normal human serum for 10 mins measured after 3 hrs by radial diffusion assay", "format": "functional, organism-based", "summary_of_the_method": "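Normal human serum from three donors, heat-treated 30 min at 56°C. Peptide at 25–200 µg/ml in PBS with 50% serum, held 10 min at 37°C; 5 µl placed in 3-mm wells. Underlay: 1% agarose, 9 mM phosphate, 1 mM citrate, 0.3 mg/ml TSB, pH 7.4, with 4 x 10^6 CFU/ml mid-log MRSA. After 3 h at 37°C, overlaid (1% agarose, 6% TSB), incubated overnight. Clear zones in units (1 mm = 10 units); triplicate means.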"}, "[8]": {"system": "Staphylococcus aureus", "test": "Antimicrobial activity against methicillin-resistant Staphylococcus aureus CCARM 3695 treated with supernatant containing 2 mg drug incubated for 10 mins with PBS centrifuged for 3 hrs by radial diffusion assay", "format": "functional, organism-based", "summary_of_the_method": "as §1"}, "[9]": {"system": "Listeria monocytogenes", "test": "Antimicrobial activity against Listeria monocytogenes ATCC 19111 infected in BALB/c mouse assessed as survival of mouse at 4 mg/kg, iv administered 2 hrs after bacterial challenge measured after 4 days", "format": "functional, organism-based", "design": "dose 4 mg/kg", "summary_of_the_method": "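Mice (n = 10) were infected by tail vein with 2 x 10^5 L. monocytogenes, grown 18 h at 37°C in brain heart infusion broth. A single i.v. dose of 4 mg/kg in 100 µl PBS was given 2 h after infection; PBS-treated infected mice served as vehicle control. Surviving mice were counted daily for 15 days.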"}, "[10]": {"test": "Toxicity against human erythrocytes in assay tube containing mixture of erythrocytes/Listeria monocytogenes cells at 40 ug/ml after 30 mins", "format": "cell-based", "settings": "erythrocyte, 0.5 h", "summary_of_the_method": "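Washed mid-log L. monocytogenes (final 1 x 10^5 CFU/ml) was mixed with human blood cells (final 5 x 10^8 cells/ml) and peptide (final 40 µg/ml) in PBS at 37°C. A peptide-free control was included. At 10, 20 and 30 min, aliquots were plated on TSA and colonies counted after overnight growth. Blood cells were counted by hemocytometer under light microscopy.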"}, "[11]": {"system": "Listeria monocytogenes", "test": "Antimicrobial activity against Listeria monocytogenes ATCC 19111 infected in BALB/c mouse at 4 mg/kg, iv in presence of increasing concentration of LTA", "format": "functional, organism-based", "design": "dose 4 mg/kg"}, "[12]": {"system": "Enterococcus faecium", "test": "Antimicrobial activity against vancomycin-resistant Enterococcus faecium CCARM 5029 after 18 hrs by broth microdilution assay in presence of 150 mM NaCl", "format": "functional", "settings": "CCARM 5029, 18 h", "summary_of_the_method": "as §2"}, "[13]": {"test": "Toxicity in human erythrocytes assessed as hemolysis at 50 ug/ml relative to Triton X-100", "format": "cell-based, Erythrocyte", "settings": "read-out: Activity", "summary_of_the_method": "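Peptide (20 µl) was mixed with 180 µl of a 2.5% (vol/vol) human RBC suspension in PBS and incubated 30 min at 37°C. PBS was added and samples centrifuged 3 min at 10,000 x g; supernatant A540 was read. Hemolysis was expressed relative to a peptide-free PBS blank and 1% Triton X-100 as 100%.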"}, "[14]": {"system": "Listeria monocytogenes", "test": "Antimicrobial activity against Listeria monocytogenes ATCC 19111 infected in BALB/c mouse at 4 mg/kg, iv in presence of increasing concentration of mannan", "format": "functional, organism-based", "design": "dose 4 mg/kg"}, "[15]": {"system": "Listeria monocytogenes", "test": "Antimicrobial activity against Listeria monocytogenes ATCC 19111 infected in BALB/c mouse at 4 mg/kg, iv in presence of increasing concentration of PGN", "format": "functional, organism-based", "design": "dose 4 mg/kg"}, "[16]": {"system": "Listeria monocytogenes", "test": "Antimicrobial activity against Listeria monocytogenes ATCC 19111 after 18 hrs by broth microdilution assay in presence of 150 mM NaCl", "format": "functional", "settings": "ATCC 19111, 18 h", "summary_of_the_method": "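Bacteria were grown overnight to stationary phase in Mueller-Hinton broth at 37°C and diluted to 2 x 10^5 CFU/ml. Line 3 used MHB plus 150 mM NaCl. Peptide stock (640 µg/ml in 0.01% acetic acid) was twofold serially diluted to 10 µg/ml, and 11 µl was added per 100 µl of cells. Turbidity was read after 18 h at 37°C; MIC was the minimum concentration visibly inhibiting growth.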"}},
  "note": "Calls of active or inactive are those of the source. No cut-off for these calls is given here. Bridge positions count the residues as written; N and C are the ends. Peptide text beside a SMILES is read from it. I, II: the chains in the order shown.",
  "data": [
    {"smiles": "CC(C)C[C@H](NC(=O)CNC(=O)[C@H](Cc1cnc[nH]1)NC(=O)[C@H](Cc1cnc[nH]1)NC(=O)[C@H](CC(C)C)NC(=O)[C@H](CC(C)C)NC(=O)[C@H](C)N)C(=O)N[C@@H](CC(N)=O)C(=O)N[C@@H](CSSC[C@H](NC(=O)[C@H](CC(N)=O)NC(=O)[C@H](CC(C)C)NC(=O)CNC(=O)[C@H](Cc1cnc[nH]1)NC(=O)[C@H](Cc1cnc[nH]1)NC(=O)[C@H](CC(C)C)NC(=O)[C@H](CC(C)C)NC(=O)[C@H](C)NC(=O)[C@H](CC(N)=O)NC(=O)[C@H](CC(C)C)NC(=O)[C@H](Cc1c[nH]c2ccccc12)NC(=O)[C@@H](N)CCCCN)C(=O)N[C@@H](C)C(=O)N[C@@H](CCCCN)C(=O)NCC(=O)N[C@H](C(=O)N[C@@H](CC(C)C)C(=O)N[C@@H](C)C(=O)O)C(C)C)C(=O)N[C@@H](C)C(=O)N[C@@H](CCCCN)C(=O)NCC(=O)N[C@H](C(=O)N[C@@H](CC(C)C)C(=O)N[C@@H](C)C(=O)O)C(C)C", "note": "(I: H-KWLNALLHHGLNCAKGVLA-OH / II: H-ALLHHGLNCAKGVLA-OH; disulfide I:13-II:9)", "values": [
      {"measurement": "Activity", "setting": "[1]", "result": "Non-toxic"},
      {"measurement": "survival at 4 mg/kg", "setting": "[2]", "result": 100, "unit": "%"},
      {"measurement": "Activity", "setting": "[3]", "result": "Active"},
      {"measurement": "Activity", "setting": "[4]", "result": "Active"},
      {"measurement": "Activity", "setting": "[5]", "result": "Active"},
      {"measurement": "MIC", "setting": "[6]", "result": 16, "unit": "µg/mL"},
      {"measurement": "Activity", "setting": "[7]", "result": "Active"},
      {"measurement": "Activity", "setting": "[8]", "result": "Active"},
      {"measurement": "Activity", "setting": "[9]", "result": "Active"},
      {"measurement": "Activity", "setting": "[10]", "result": "Non-toxic"},
      {"measurement": "Activity", "setting": "[11]", "result": "inactive"},
      {"measurement": "MIC", "setting": "[12]", "result": 8, "unit": "µg/mL"},
      {"measurement": "hemolysis at 50 ug/ml", "setting": "[13]", "result": 4.5, "unit": "%"},
      {"measurement": "Activity", "setting": "[14]", "result": "Active"},
      {"measurement": "Activity", "setting": "[15]", "result": "inactive"},
      {"measurement": "MIC", "setting": "[16]", "result": 16, "unit": "µg/mL"}
    ]}
  ]
}
